Measurements published in ChEMBL document CHEMBL1135645, “Synthesis and evaluation of analogues of 5'-([(Z)-4-amino-2-butenyl]methylamino)-5'-deoxyadenosine as inhibitors of tumor cell growth, trypanosomal growth, and HIV-1 infectivity” (J Med Chem, 2002).

What was measured:
[1] = system: Trypanosoma brucei rhodesiense; test: In vitro anti trypanosomal activity against Trypanosomal 243 (KETRI)strain; assay type: functional, organism-based
[2] = system: Trypanosoma brucei rhodesiense; test: In vitro anti trypanosomal activity against Trypanosomal 243 As 10e-3 (KETRI)strain; assay type: functional, organism-based
MCF7 [3] = test: In vitro Anti Neoplastic Activity against Human Breast adenocarcinoma MCF-7 Cell lines; assay type: functional, cell-based
In short: (§1)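 SRB growth assay. Cell lines were grown as monolayers in RPMI-1640 with 5% FCS, 5% NuSerum IV, 20 mM HEPES and 2 mM glutamine, and seeded at 400–1200 cells/well. They attached for 15–18 h before drug. Ten concentrations over 5 logs were tested, with final DMSO ≤0.25%. Exposure was 72 h at 37 °C. Cells were TCA-fixed, stained with sulforhodamine B and read at OD 570 nm. IC50 is 50% growth inhibition.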

[4] = system: Trypanosoma brucei brucei; test: In vitro anti trypanosomal activity against Trypanosomal 110 (EATRO)strain; assay type: functional, organism-based
[5] = system: Trypanosoma brucei rhodesiense; test: In vitro anti trypanosomal activity against Trypanosomal 269 (KETRI)strain; assay type: functional, organism-based
MCF7 [6] = test: In vitro Anti Neoplastic Activity against Adriamycin resistant Human Breast adenocarcinoma MCF7-Adr Cell lines; assay type: functional, cell-based; in short: as §1
HT-29 = test: In vitro Anti Neoplastic Activity in Human Colon adenocarcinoma HT-29 Cell lines; assay type: functional, cell-based; in short: as §1
A121 = test: In vitro Anti Neoplastic Activity against Human ovarian carcinoma A121 Cell lines; assay type: functional, cell-based; in short: as §1
A549 = test: In vitro Anti Neoplastic Activity against Human non small cell lung carcinoma A549 Cell lines; assay type: functional, cell-based; in short: as §1
L1210 [7] = test: In vitro Anti Neoplastic Activity against L1210 murine leukemia Cell lines; assay type: functional, cell-based; conditions: Mus musculus; in short: as §1
L1210 [8] = test: In vitro inhibition of AdoMetDC derived from L1210 Murine Leukemia Cells at a dose of 100 uM; assay type: functional; conditions: Mus musculus

Row | SMILES | IC50 [1] | IC50 [2] | IC50 (MCF7 [3]) | IC50 [4] | IC50 [5] | IC50 (MCF7 [6]) | IC50 (HT-29) | IC50 (A121) | IC50 (A549) | IC50 (L1210 [7]) | inhibition at 100 µM (L1210 [8])
1 | CC(=O)OCC(CN(C)C/C=C\CN)OC(COC(C)=O)n1cnc2c(N)ncnc21 (stereo not drawn) | 4.6 µM | 2.9 µM | > 100 µM | 1.8 µM | 3.8 µM | > 100 µM | > 100 µM | > 100 µM | > 100 µM | – | –
2 | CN(C/C=C\CN)CC(CO)OC(CO)n1cnc2c(N)ncnc21 (stereo not drawn) | 15 µM | – | 63 µM | 16 µM | – | 78 µM | 112 µM | 41 µM | > 100 µM | > 600 µM | 27%
